Measured values: publication PMC6061410 (Clinical Drug Investigation, 2018)
“Also recorded” adds a separate entry of the source.

Test system: healthy young and healthy elderly subjects
Assay: Safety and tolerability
Type: in vivo, human
Outline: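 Adverse events were recorded by system organ class and preferred term in the treated set. This was 84 healthy young or elderly subjects randomised 3:1 to oral drug or placebo over 14 days, across seven ascending dose groups with a safety review before each escalation. Changes were assessed against the last pre-dose baseline measurement.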

`C[C@@H](Oc1ccc(S(C)(=O)=O)cc1C(=O)N1C[C@@H]2C[C@]2(c2cc(C(F)(F)F)on2)C1)C(F)(F)F` [BI 425809] was tested, and the “intensity of treatment-emergent AEs” value (all dose groups) was “mild-to-moderate; also recorded: mild or moderate”, the “intensity of eye disorders” value (both age groups) was “mild” and the “subjects who reported one or more AEs” value (elderly subjects receiving the active drug) was 88.9%. For the same compound, the “subjects with drug-related AEs” value (elderly subjects who received BI 425809) was 77.8%, the Back pain (elderly, 25 mg QD) was 1 (11.1) n (%) and the Constipation (elderly, 25 mg QD) was 0 (–) n (%). The Dizziness (elderly, 25 mg QD) was 1 (11.1) n (%), the Eye disorders (elderly, 25 mg QD) was 1 (11.1) n (%) and the Folliculitis (elderly, 25 mg QD) was 2 (22.2) n (%). The Gastrointestinal disorders (elderly, 25 mg QD) was 6 (66.7) n (%), the “General disorders and administration site conditions” value (elderly, 25 mg QD) was 2 (22.2) n (%) and the Hard faeces (elderly, 25 mg QD) was 2 (22.2) n (%). The Headache (elderly, 25 mg QD) was 1 (11.1) n (%), the Infections and infestations (elderly, 25 mg QD) was 3 (33.3) n (%) and the “Injury, poisoning and procedural complications” value (elderly, 25 mg QD) was 2 (22.2) n (%). The “Musculoskeletal and connective tissue disorders” value (elderly, 25 mg QD) was 1 (11.1) n (%), the Nasopharyngitis (elderly, 25 mg QD) was 1 (11.1) n (%) and the Nausea (elderly, 25 mg QD) was 1 (11.1) n (%). The Nervous system disorder (elderly, 25 mg QD) was 2 (22.2) n (%), the Psychiatric disorders (elderly, 25 mg QD) was 2 (22.2) n (%) and the “Subjects with AEs leading to study discontinuation” value (shortened to “Subjects with AEs leading”) (elderly, 25 mg QD) was 0 (–) n (%). For the same compound, the “Subjects with investigator-defined drug-related AEs” value (elderly, 25 mg QD) was 6 (66.7) n (%), the “Total with AEs” value (elderly, 25 mg QD) was 8 (88.9) n (%) and the Venepuncture site haematoma (elderly, 25 mg QD) was 1 (11.1) n (%). For the same compound, the Vomiting (elderly, 25 mg QD) was 1 (11.1) n (%), the Back pain (elderly, 50 mg QD) was 1 (11.1) n (%) and the Constipation (elderly, 50 mg QD) was 4 (44.4) n (%). The Dizziness (elderly, 50 mg QD) was 2 (22.2) n (%), the Eye disorders (elderly, 50 mg QD) was 1 (11.1) n (%) and the Folliculitis (elderly, 50 mg QD) was 1 (11.1) n (%). The Gastrointestinal disorders (elderly, 50 mg QD) was 5 (55.6) n (%), the “General disorders and administration site conditions” value (elderly, 50 mg QD) was 4 (44.4) n (%) and the Hard faeces (elderly, 50 mg QD) was 0 (–) n (%). For the same compound, the Headache (elderly, 50 mg QD) was 1 (11.1) n (%), the Infections and infestations (elderly, 50 mg QD) was 3 (33.3) n (%) and the “Injury, poisoning and procedural complications” value (elderly, 50 mg QD) was 0 (–) n (%). The “Musculoskeletal and connective tissue disorders” value (elderly, 50 mg QD) was 2 (22.2) n (%), the Nasopharyngitis (elderly, 50 mg QD) was 1 (11.1) n (%) and the Nausea (elderly, 50 mg QD) was 1 (11.1) n (%). For the same compound, the Nervous system disorder (elderly, 50 mg QD) was 3 (33.3) n (%), the Psychiatric disorders (elderly, 50 mg QD) was 2 (22.2) n (%) and the “Subjects with AEs leading” value (elderly, 50 mg QD) was 1 (11.1) n (%). For the same compound, the “Subjects with investigator-defined drug-related AEs” value (elderly, 50 mg QD) was 8 (88.9) n (%), the “Total with AEs” value (elderly, 50 mg QD) was 8 (88.9) n (%) and the Venepuncture site haematoma (elderly, 50 mg QD) was 4 (44.4) n (%). The Vomiting (elderly, 50 mg QD) was 1 (11.1) n (%), the Back pain (elderly, Total BI n = 18) was 2 (11.1) n (%) and the Constipation (elderly, Total BI n = 18) was 4 (22.2) n (%). For the same compound, the Dizziness (elderly, Total BI n = 18) was 3 (16.7) n (%), the Eye disorders (elderly, Total BI n = 18) was 2 (11.1) n (%) and the Folliculitis (elderly, Total BI n = 18) was 3 (16.7) n (%). For the same compound, the Gastrointestinal disorders (elderly, Total BI n = 18) was 11 (61.1) n (%), the “General disorders and administration site conditions” value (elderly, Total BI n = 18) was 6 (33.3) n (%) and the Hard faeces (elderly, Total BI n = 18) was 2 (11.1) n (%). For the same compound, the Headache (elderly, Total BI n = 18) was 2 (11.1) n (%), the Infections and infestations (elderly, Total BI n = 18) was 6 (33.3) n (%) and the “Injury, poisoning and procedural complications” value (elderly, Total BI n = 18) was 2 (11.1) n (%). For the same compound, the “Musculoskeletal and connective tissue disorders” value (elderly, Total BI n = 18) was 3 (16.7) n (%), the Nasopharyngitis (elderly, Total BI n = 18) was 2 (11.1) n (%) and the Nausea (elderly, Total BI n = 18) was 2 (11.1) n (%). The Nervous system disorder (elderly, Total BI n = 18) was 5 (27.8) n (%), the Psychiatric disorders (elderly, Total BI n = 18) was 4 (22.2) n (%) and the “Subjects with AEs leading” value (elderly, Total BI n = 18) was 1 (5.6) n (%). For the same compound, the “Subjects with investigator-defined drug-related AEs” value (elderly, Total BI n = 18) was 14 (77.8) n (%), the “Total with AEs” value (elderly, Total BI n = 18) was 16 (88.9) n (%) and the Vomiting (elderly, Total BI n = 18) was 2 (11.1) n (%). For the same compound, the “dose dependency of AEs” value (frequency of subjects with drug-related AE across treatment groups) was “no dose dependency was observed; also recorded: not dose dependent”, the tolerability (multiple doses 10–75 mg QD or 75 mg BID (young), 25 or 50 mg QD (elderly)) was “generally well tolerated” and the “serious AEs” value (part 1, all dose groups) was “no serious adverse events occurred; also recorded: no serious AEs were reported”. The “subjects who experienced one or more AEs” value (young subjects, part 1, active-treatment arm) was 66.7%, the “subjects with drug-related AEs” value (young subjects, part 1, receiving BI 425809) was 60.0% and the Dizziness (young, part 1, 10 mg QD) was 1 (11.1) n (%). The Eye disorders (young, part 1, 10 mg QD) was 0 (–) n (%), the Gastrointestinal disorders (young, part 1, 10 mg QD) was 0 (–) n (%) and the “General disorders and administration site conditions” value (young, part 1, 10 mg QD) was 0 (–) n (%). The Headache (young, part 1, 10 mg QD) was 3 (33.3) n (%), the Infections and infestations (young, part 1, 10 mg QD) was 1 (11.1) n (%) and the Insomnia (young, part 1, 10 mg QD) was 0 (–) n (%). The “Musculoskeletal and connective tissue disorders” value (young, part 1, 10 mg QD) was 1 (11.1) n (%), the Nasopharyngitis (young, part 1, 10 mg QD) was 0 (–) n (%) and the Nervous system disorder (young, part 1, 10 mg QD) was 4 (44.4) n (%). The Ocular discomfort (young, part 1, 10 mg QD) was 0 (–) n (%), the Psychiatric disorders (young, part 1, 10 mg QD) was 0 (–) n (%) and the “Subjects with AEs leading” value (young, part 1, 10 mg QD) was 0 (–) n (%). For the same compound, the “Subjects with investigator-defined drug-related AEs” value (young, part 1, 10 mg QD) was 4 (44.4) n (%), the “Total with AEs” value (young, part 1, 10 mg QD) was 5 (55.6) n (%) and the Vision blurred (young, part 1, 10 mg QD) was 0 (–) n (%). The Dizziness (young, part 1, 25 mg QD) was 0 (–) n (%) and the Eye disorders (young, part 1, 25 mg QD) was 2 (22.2) n (%).
